Tests used:
Assay in all cases: MTT assay, cytotoxicity/growth inhibition
[1] = tested on: HCT-116 (colon carcinoma); format: cell-based; details: Homo sapiens; for inhibition at 20 µM: HCT-116, 48 h, read-out: Cytotoxic Activity (% Growth Inhibition)
Procedure, shortened: (§1)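 Cells were grown in RPMI (A549, HCT-116, PC-3) or DMEM (MCF-7) with 10% FBS at 37 °C and 5% CO2. Seeding per well was […] and PC-3 8 × 10^4 cells. […] MTT 250 μg/mL, 4 h; DMSO; A570; triplicate; mean ± SE.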

A549 (lung carcinoma) = format: cell-based, human; details: Homo sapiens; for inhibition at 20 µM: A549, 48 h, read-out: Cytotoxic Activity (% Growth Inhibition), A549, 20 μM concentration, MTT, 48 h
Procedure, shortened: as §1

MCF-7 (breast carcinoma) = format: cell-based; details: Homo sapiens; for inhibition at 20 µM: MCF7, 48 h, read-out: Cytotoxic Activity (% Growth Inhibition)
Procedure, shortened: as §1

[2] = tested on: PC-3 (prostate carcinoma); format: cell-based; details: Homo sapiens; for inhibition at 20 µM: 48 h, read-out: Cytotoxic Activity (% Growth Inhibition)
Procedure, shortened: as §1

Structure (SMILES) | inhibition at 20 µM [1] [%] | inhibition at 20 µM (A549 (lung carcinoma)) [%] | inhibition at 20 µM (MCF-7 (breast carcinoma)) [%] | inhibition at 20 µM [2] [%] | IC50 ([1]; HCT-116) [µM] | IC50 (A549 (lung carcinoma); A549) [µM] | IC50 (MCF-7 (breast carcinoma); MCF7) [µM] | IC50 [2] [µM]
C[C@]1(CO)C2CC=C(COC(=O)c3cccc(F)c3)[C@@H](/C=C/C3=CCOC3=O)[C@]2(C)CC[C@H]1O (stereo partly drawn) [Compound 9c, ((1S,5R,6R,8aR)-6-Hydroxy-5-(hydroxymethyl)-5,8a-dimethyl-1-((E)-2-(2-oxo-2,5-dihydrofuran-3-yl)vinyl)-1,4,4a,5,6,7,8,8a-octahydronaphthalen-2-yl)methyl 3-Fluorobenzoate] | 14.8 ± 0.17 | 42.92 ± 0.27 | 1.54 ± 0.03 | 0 |  |  |  | 
COc1cc(CC(=O)OCC2=CCC3[C@](C)(CO)[C@H](O)CC[C@@]3(C)[C@@H]2/C=C/C2=CCOC2=O)cc(OC)c1OC (stereo partly drawn) [Compound 9u, ((1S,5R,6R,8aR)-6-Hydroxy-5-(hydroxymethyl)-5,8a-dimethyl-1-((E)-2-(2-oxo-2,5-dihydrofuran-3-yl)vinyl)-1,4,4a,5,6,7,8,8a-octahydronaphthalen-2-yl)methyl 2-(3,4,5-Trimethoxyphenyl)acetate] | 35.9 ± 0.87 | 32.6 ± 0.38 | 69 ± 0.58 | 48.7 ± 0.96 |  |  |  | 
C[C@@]12COC(c3ccccc3)O[C@@H]1CC[C@]1(C)C2CC=C(COC(=O)c2cccc(I)c2)[C@H]1/C=C/C1=CCOC1=O (stereo partly drawn) [Compound 8f, ((4aR,6aR,7S,10bR)-6a,10b-Dimethyl-7-((E)-2-(2-oxo-2,5-dihydrofuran-3-yl)vinyl)-3-phenyl-4a,5,6,6a,7,10,10a,10b-octahydro-1H-naphtho[2,1-d][1,3]dioxin-8-yl)methyl 3-Iodobenzoate] | 33.25 ± 0.11 | 30.98 ± 0.25 | 0 | 0 |  |  |  | 
COc1ccc(CC(=O)OCC2=CCC3[C@]4(C)COC(c5ccccc5)O[C@@H]4CC[C@@]3(C)[C@@H]2/C=C/C2=CCOC2=O)cc1 (stereo partly drawn) [Compound 8s, ((4aR,6aR,7S,10bR)-6a,10b-Dimethyl-7-((E)-2-(2-oxo-2,5-dihydrofuran-3-yl)vinyl)-3-phenyl-4a,5,6,6a,7,10,10a,10b-octahydro-1H-naphtho[2,1-d][1,3]dioxin-8-yl)methyl 2-(4-Methoxyphenyl)acetate] | 22.1 ± 0.44 | 78 ± 0.97 | 54 ± 0.53 | 75 ± 0.93 | > 20 | 6.6 | 16.9 | 5.9
C[C@]1(CO)C2CC=C(COC(=O)Cc3ccc(F)cc3)[C@@H](/C=C/C3=CCOC3=O)[C@]2(C)CC[C@H]1O (stereo partly drawn) [Compound 9p, ((1S,5R,6R,8aR)-6-Hydroxy-5-(hydroxymethyl)-5,8a-dimethyl-1-((E)-2-(2-oxo-2,5-dihydrofuran-3-yl)vinyl)-1,4,4a,5,6,7,8,8a-octahydronaphthalen-2-yl)methyl 2-(4-Fluorophenyl)acetate] | 27.6 ± 0.31 | 32.6 ± 0.96 | 12 ± 0.85 | 44 ± 0.89 |  |  |  | 
C[C@@]12COC(c3ccccc3)O[C@@H]1CC[C@]1(C)C2CC=C(COC(=O)c2ccc(Br)cc2F)[C@H]1/C=C/C1=CCOC1=O (stereo partly drawn) [Compound 8m, ((4aR,6aR,7S,10bR)-6a,10b-Dimethyl-7-((E)-2-(2-oxo-2,5-dihydrofuran-3-yl)vinyl)-3-phenyl-4a,5,6,6a,7,10,10a,10b-octahydro-1H-naphtho[2,1-d][1,3]dioxin-8-yl)methyl 4-Bromo-2-fluorobenzoate] | 30.4 ± 0.9 |  | 44 ± 0.24 | 0 |  |  |  | 
COc1cc(C(=O)OCC2=CCC3[C@](C)(CO)[C@H](O)CC[C@@]3(C)[C@@H]2/C=C/C2=CCOC2=O)cc(OC)c1OC (stereo partly drawn) [Compound 9k, ((1S,5R,6R,8aR)-6-Hydroxy-5-(hydroxymethyl)-5,8a-dimethyl-1-((E)-2-(2-oxo-2,5-dihydrofuran-3-yl)vinyl)-1,4,4a,5,6,7,8,8a-octahydronaphthalen-2-yl)methyl 3,4,5-Trimethoxybenzoate] | 19.8 ± 0.68 | 29.4 ± 0.82 | 41 ± 0.87 |  |  |  |  | 

From publication PMC9933479 (ACS Omega, 2023)
